In paper PMC7003535 (Environmental science & technology, 2020):

Key:
gmAhr2a [1] = molecular target: T1, gmAhr2a (Gadus morhua, UniProt A0A6H1Z3G8); assay: XRE luciferase reporter gene assay in COS-7 cells, gmAhr2a with gmArnt1; type: cell-based, Atlantic cod (Gadus morhua); settings: for Activation of transcription of XRE-controlled luciferase reporter gene: increasing concentrations
T1 sequence (A0A6H1Z3G8 1-1127): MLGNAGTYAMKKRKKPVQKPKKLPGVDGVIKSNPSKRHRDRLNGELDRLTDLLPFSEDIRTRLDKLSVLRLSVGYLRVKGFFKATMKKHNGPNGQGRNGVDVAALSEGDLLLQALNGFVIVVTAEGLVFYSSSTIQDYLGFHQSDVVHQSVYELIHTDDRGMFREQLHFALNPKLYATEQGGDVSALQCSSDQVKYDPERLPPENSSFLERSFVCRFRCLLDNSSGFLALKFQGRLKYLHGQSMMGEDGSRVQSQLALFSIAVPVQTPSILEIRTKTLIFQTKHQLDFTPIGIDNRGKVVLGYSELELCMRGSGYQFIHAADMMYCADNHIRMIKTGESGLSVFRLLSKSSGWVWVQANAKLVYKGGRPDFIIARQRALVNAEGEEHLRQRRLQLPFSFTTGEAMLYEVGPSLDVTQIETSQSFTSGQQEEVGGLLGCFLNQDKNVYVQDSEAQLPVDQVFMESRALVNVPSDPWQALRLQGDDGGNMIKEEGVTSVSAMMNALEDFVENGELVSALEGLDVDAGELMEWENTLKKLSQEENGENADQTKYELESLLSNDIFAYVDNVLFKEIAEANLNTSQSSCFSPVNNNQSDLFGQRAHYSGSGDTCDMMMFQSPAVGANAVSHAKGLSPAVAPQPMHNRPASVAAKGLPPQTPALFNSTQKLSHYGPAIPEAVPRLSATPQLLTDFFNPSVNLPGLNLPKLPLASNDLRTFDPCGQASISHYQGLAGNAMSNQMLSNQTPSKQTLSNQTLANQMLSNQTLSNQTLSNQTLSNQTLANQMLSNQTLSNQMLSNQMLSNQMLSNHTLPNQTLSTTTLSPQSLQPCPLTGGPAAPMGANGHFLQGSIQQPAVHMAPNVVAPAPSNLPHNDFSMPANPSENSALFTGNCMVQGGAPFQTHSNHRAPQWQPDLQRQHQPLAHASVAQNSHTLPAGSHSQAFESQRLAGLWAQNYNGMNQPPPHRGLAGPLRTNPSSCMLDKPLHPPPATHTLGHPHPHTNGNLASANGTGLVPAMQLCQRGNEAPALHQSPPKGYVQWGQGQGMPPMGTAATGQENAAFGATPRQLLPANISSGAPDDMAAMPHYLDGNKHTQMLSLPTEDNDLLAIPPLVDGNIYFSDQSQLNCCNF

gmAhr1a [2] = molecular target: T2, gmAhr1a (Gadus morhua, UniProt A0A6H1Z2L5); assay: XRE luciferase reporter gene assay in COS-7 cells, gmAhr1a with gmArnt1; type: cell-based, Atlantic cod (Gadus morhua); settings: for Activation of transcription of XRE-controlled luciferase reporter gene: increasing concentrations; for Shape of concentration-response: at higher concentrations
T2 sequence (A0A6H1Z2L5 1-957): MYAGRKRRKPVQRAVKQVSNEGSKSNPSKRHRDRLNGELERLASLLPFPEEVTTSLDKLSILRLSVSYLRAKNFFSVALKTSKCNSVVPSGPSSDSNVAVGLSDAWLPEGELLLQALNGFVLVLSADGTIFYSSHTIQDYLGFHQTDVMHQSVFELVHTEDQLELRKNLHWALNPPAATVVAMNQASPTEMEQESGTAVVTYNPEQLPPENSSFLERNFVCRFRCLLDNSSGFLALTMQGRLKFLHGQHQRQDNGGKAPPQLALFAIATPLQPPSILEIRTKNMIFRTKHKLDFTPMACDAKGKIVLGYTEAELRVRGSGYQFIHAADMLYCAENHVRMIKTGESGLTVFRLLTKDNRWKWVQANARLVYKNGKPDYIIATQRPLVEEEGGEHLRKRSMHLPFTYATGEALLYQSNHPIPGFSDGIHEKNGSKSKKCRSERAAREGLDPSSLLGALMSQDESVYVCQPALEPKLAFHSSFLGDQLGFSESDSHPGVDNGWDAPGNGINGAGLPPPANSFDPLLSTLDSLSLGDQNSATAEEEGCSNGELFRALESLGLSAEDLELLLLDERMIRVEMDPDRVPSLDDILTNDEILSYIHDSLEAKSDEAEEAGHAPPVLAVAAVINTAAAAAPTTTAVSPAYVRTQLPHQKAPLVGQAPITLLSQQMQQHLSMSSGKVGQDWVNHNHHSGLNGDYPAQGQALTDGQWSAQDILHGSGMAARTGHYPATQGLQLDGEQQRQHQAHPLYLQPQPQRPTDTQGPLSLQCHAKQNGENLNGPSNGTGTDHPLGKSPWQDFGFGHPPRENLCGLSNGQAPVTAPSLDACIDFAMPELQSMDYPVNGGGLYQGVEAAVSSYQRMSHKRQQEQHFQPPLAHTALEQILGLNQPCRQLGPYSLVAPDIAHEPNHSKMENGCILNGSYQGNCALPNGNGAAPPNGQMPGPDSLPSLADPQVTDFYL

gmahr1a and gmahr2a = assay: Ex vivo precision-cut liver slices, gmahr1a and gmahr2a mRNA expression; type: cell-based, Atlantic cod (Gadus morhua); settings: cod liver slices ex vivo, increasing concentrations
cyp1a = assay: Ex vivo precision-cut liver slices, cyp1a mRNA expression by qPCR; type: cell-based, Atlantic cod (Gadus morhua); settings: cod liver slices ex vivo, 1 nM was the lowest concentration used
gmAhr1a [3] = molecular target: T2, gmAhr1a; assay: Velocity sedimentation radioligand binding to in vitro expressed gmAhr1a; parameters: species or system Atlantic cod (Gadus morhua); settings: single concentration, qualitative
COS-7 cells = assay: Cytotoxicity in COS-7 cells; type: cell-based, simian; settings: for TCDD the effect is at the highest concentration
fhAhr2a = assay: Velocity sedimentation radioligand binding to in vitro expressed fhAhr2a; parameters: species or system Fundulus heteroclitus; settings: single concentration, qualitative
[4] = system: precision-cut liver slices; assay: Viability of precision-cut liver slices; type: cell-based, Atlantic cod (Gadus morhua); settings: 100 nM
Outline: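 Precision-cut liver slices from juvenile Atlantic cod of both sexes (about 1.5–2 years old; tank-held in natural seawater at 9 °C, 12:12 h light/dark). Slices were exposed to Ahr agonist test compounds in 0.01% DMSO, with n=5–7 per compound. Viability was read by MTT reduction and cytotoxicity by LDH release.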

gmAhr2a [5] = molecular target: T1, gmAhr2a; assay: Velocity sedimentation radioligand binding to in vitro expressed gmAhr2a; parameters: species or system Atlantic cod (Gadus morhua); settings: [3H]BNF 10 nM, single concentration, qualitative

Structure (SMILES) | Activation of transcription of XRE-controlled luciferase reporter gene (gmAhr2a [1]; COS-7 cells, gmAhr2a) | Activation of transcription of XRE-controlled luciferase reporter gene (gmAhr1a [2]; COS-7 cells, gmAhr1a) | Alterations in the expression of gmahr1a and gmahr2a (gmahr1a and gmahr2a) | Concentration at which cyp1a expression was induced (cyp1a) [nM] | EC50 (gmAhr2a [1]) [nM] | EC50 (gmAhr1a [2]) [nM] | Emax (gmAhr1a [2]; gmAhr1a compared with gmAhr2a) | Specific binding of [3H]TCDD (gmAhr1a [3]; [3H]TCDD 2 nM) | Cell viability (COS-7 cells) | Specific binding of [3H]TCDD (fhAhr2a; [3H]TCDD 2 nM) | Viability of liver slices [4] | Shape of concentration-response (gmAhr1a [2]; gmAhr1a) | Specific binding of [3H]BNF (gmAhr1a [3]; [3H]BNF 10 nM) | Specific binding of [3H]BNF (gmAhr2a [5]) | Specific binding of [3H]BNF (fhAhr2a; [3H]BNF 10 nM) | EC50 (in words) (gmAhr2a [1]; COS-7 cells, gmAhr2a, luciferase reporter) | EC50 (in words) (gmAhr1a [2]; COS-7 cells, gmAhr1a, luciferase reporter)
Clc1ccc(-c2cc(Cl)c(Cl)c(Cl)c2)cc1Cl [PCB126, 3,3′,4,4′,5-pentachlorobiphenyl] | activated | activated |  |  |  |  |  |  |  |  |  |  |  |  |  |  | 
c1ccc2c(c1)cc1ccc3cccc4ccc2c1c34 [B[a]P] | activated | activated | no significant differences in transcript levels |  |  |  |  |  |  |  |  |  |  |  |  |  | 
Clc1cc2c(cc1Cl)Oc1cc(Cl)c(Cl)cc1O2 [TCDD, 2,3,7,8-Tetrachlorodibenzo-p-dioxin] | activated | activated | no significant differences in transcript levels | 1 | ~10 | ~1 | very similar | Specific binding of [^3H]TCDD was observed | slight reduction in cell viability | Specific binding of [^3H]TCDD was observed | reduced viability |  |  |  |  |  | 
O=c1cc(-c2ccccc2)oc2ccc3ccccc3c12 [BNF, β-naphthoflavone] | activated | activated |  |  |  |  |  |  | no significant alterations in cell viabilities |  |  | tendencies to a biphasic concentration-response | highest amount of specific binding | only weak or no specific binding | only weak or no specific binding |  | 
O=Cc1c2[nH]c3ccccc3c2cc2[nH]c3ccccc3c12 [FICZ, 6-formylindolo[3,2-b]carbazole] | activated | activated |  | 1 |  |  |  |  | no significant alterations in cell viabilities |  |  | bi-phasic concentration-response |  |  |  | picomolar range | picomolar range
